According to ChEMBL document CHEMBL1128311, “Probes for narcotic receptor-mediated phenomena. 20. Alteration of opioid receptor subtype selectivity of the 5-(3-hydroxyphenyl)morphans by application of the message-address concept: preparation of delta-opioid receptor ligands” (J Med Chem, 1995):
Where “and” joins values, the source holds several entries; their conditions need not be identical. Identical values can stand only once.

What was measured:
[1] = target: Opioid receptors; mu & delta (Rattus norvegicus) (UniProt P33533+P33535); assay: Selectivity as the ratio of IC50 value against mu receptor to that of delta receptor.; type: protein assay
Opioid receptors; mu & delta (Rattus norvegicus), sequence (P33533 whole entry, looked up): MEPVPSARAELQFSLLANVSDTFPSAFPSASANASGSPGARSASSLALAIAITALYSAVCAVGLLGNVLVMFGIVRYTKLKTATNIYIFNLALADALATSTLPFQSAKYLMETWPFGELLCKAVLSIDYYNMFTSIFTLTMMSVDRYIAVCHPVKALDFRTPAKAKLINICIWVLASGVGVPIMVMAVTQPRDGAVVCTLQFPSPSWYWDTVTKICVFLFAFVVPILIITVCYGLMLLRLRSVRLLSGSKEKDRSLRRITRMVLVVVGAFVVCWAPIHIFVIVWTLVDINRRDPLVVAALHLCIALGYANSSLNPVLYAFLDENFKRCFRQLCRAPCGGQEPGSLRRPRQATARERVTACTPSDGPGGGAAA
Opioid receptors; mu & delta (Rattus norvegicus), sequence (P33535 whole entry, looked up): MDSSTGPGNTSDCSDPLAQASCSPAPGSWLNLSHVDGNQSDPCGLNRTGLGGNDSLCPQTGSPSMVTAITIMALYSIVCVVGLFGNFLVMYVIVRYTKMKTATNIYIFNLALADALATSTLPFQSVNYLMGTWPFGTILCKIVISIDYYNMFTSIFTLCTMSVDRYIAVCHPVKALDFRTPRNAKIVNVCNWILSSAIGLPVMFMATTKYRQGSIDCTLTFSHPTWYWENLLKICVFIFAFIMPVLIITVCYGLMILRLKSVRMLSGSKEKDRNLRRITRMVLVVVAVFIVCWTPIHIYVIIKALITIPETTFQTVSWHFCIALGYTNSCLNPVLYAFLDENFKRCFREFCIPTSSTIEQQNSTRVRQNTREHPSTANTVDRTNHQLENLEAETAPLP

Mu-type opioid receptor [2] = target: Mu-type opioid receptor (Rattus norvegicus, UniProt P33535); assay: Inhibition of [3H]DAMGO radioligand binding to rat brain opioid receptor mu 1.
Mu-type opioid receptor (Rattus norvegicus, UniProt P33535), sequence (P33535 whole entry): as the sequence (P33535 whole entry, looked up) above
Outline: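 Rat brain membranes labelled with [3H]DAMGO (1-3 nM). Incubation 4 h at 25 °C in 50 mM Tris-HCl pH 7.4 with protease inhibitor cocktail. Nonspecific binding with 20 μM levallorphan. 8-10 drug concentrations, run twice. Dilutions in 10 mM Tris-HCl pH 7.4 with 1 mg/mL BSA. IC50 from curve fitting.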

[3] = target: T1, Kappa-type opioid receptor (Cavia porcellus, UniProt P41144); assay: Inhibition of [3H]U-69593 radioligand binding to Guinea pig opioid receptor kappa 1.
T1 sequence (P41144 whole entry): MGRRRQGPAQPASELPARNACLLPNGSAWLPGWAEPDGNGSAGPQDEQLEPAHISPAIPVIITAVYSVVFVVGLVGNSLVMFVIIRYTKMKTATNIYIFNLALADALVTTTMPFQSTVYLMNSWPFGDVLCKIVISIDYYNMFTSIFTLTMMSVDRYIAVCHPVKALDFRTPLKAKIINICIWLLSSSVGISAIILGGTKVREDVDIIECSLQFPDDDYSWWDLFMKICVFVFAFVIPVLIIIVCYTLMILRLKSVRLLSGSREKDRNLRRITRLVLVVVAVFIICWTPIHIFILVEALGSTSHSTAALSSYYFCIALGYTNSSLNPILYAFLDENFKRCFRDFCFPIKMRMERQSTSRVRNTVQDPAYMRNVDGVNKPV

[4] = target: Delta-type opioid receptor (Rattus norvegicus, UniProt P33533); assay: Inhibition of [3H]DADLE radioligand binding to rat brain opioid receptor delta 1.
Delta-type opioid receptor (Rattus norvegicus, UniProt P33533), sequence (P33533 whole entry): as the sequence (P33533 whole entry, looked up) above

[5] = target: Delta-type opioid receptor (Mus musculus) (UniProt P32300); assay: (§1) Opioid activity against delta-receptor of isolated mouse vas deferens(MVD) at 30 uM
Delta-type opioid receptor (Mus musculus), sequence (P32300 whole entry): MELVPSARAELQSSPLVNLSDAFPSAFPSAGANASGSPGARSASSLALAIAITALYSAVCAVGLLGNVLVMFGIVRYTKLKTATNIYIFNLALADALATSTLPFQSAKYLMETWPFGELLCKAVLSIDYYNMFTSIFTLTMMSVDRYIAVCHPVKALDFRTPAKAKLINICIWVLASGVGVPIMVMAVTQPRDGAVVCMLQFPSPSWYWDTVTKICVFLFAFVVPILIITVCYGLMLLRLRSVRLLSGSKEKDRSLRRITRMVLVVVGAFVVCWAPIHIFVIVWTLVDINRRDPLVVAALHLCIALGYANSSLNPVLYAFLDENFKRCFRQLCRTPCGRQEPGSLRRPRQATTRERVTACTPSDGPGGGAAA
Outline: (§2)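 Electrically stimulated contractions of male ICR mouse vas deferens (25-40 g mice) and male Hartley guinea pig ileum longitudinal muscle myenteric plexus strips (250-500 g animals). Tissues held in 37 °C oxygenated Krebs bicarbonate (Mg-free for MVD) at 1 g tension (0.5 g for MVD). Percent inhibition is the contraction height in the 1 min before agonist versus at maximal inhibition. IC50 from nonlinear least squares fit over 2-4 tissues.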

Mu-type opioid receptor [6] = target: Mu-type opioid receptor (Cavia porcellus, UniProt P97266); assay: The opioid activity against the mu-receptor in the isolated guinea pig ileum(GPI); type: tissue-based; outline: as §2
Mu-type opioid receptor (Cavia porcellus, UniProt P97266), sequence (P97266 whole entry): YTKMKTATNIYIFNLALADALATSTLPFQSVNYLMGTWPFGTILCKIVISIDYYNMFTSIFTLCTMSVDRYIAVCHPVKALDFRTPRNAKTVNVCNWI

[7] = target: Delta-type opioid receptor (Mus musculus, UniProt P32300); assay: as §1; outline: as §2
Delta-type opioid receptor (Mus musculus, UniProt P32300), sequence (P32300 whole entry): as the sequence (P32300 whole entry) above

[8] = target: T1, Kappa-type opioid receptor; assay: Inhibition of [3H]-U-69,593 radioligand binding to Guinea pig Opioid receptor kappa 1; not determined
Outline: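 Guinea pig brain membranes depleted of μ and δ sites by pretreatment with irreversible ligands BIT and FIT, labelled with [3H]-U69,593 (1.2-2.3 nM). Incubation 4-6 h at 25 °C in 50 mM Tris-HCl pH 7.4 with protease inhibitor cocktail and 1 μg/mL captopril. Nonspecific binding with 1 μM U69,593. 8-10 drug concentrations, run twice. IC50 from curve fitting.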

| Compound | Selectivity [1] | IC50 (Mu-type opioid receptor [2]) | IC50 [3] | IC50 [4] | inhibition [5] | IC50 (Mu-type opioid receptor [6]) | IC50 [7] | IC50 [8] |
| --- | --- | --- | --- | --- | --- | --- | --- | --- |
| CN1CCC2(c3cccc(O)c3)C/C(=N/Nc3ccccc3)CC1C2 (stereo not drawn) | 0.08 | 8.7 nM | 241 nM | 111 nM |  |  |  |  |
| CCCCCN1CCC2(c3cccc(O)c3)CC1Cc1[nH]c3ccccc3c12 (stereo not drawn) | 3.41 | 23.5 nM | 993 nM | 6.9 nM |  |  |  |  |
| CN1CCC2(c3cccc(O)c3)CC(=O)CC1C2 (single isomer, unassigned; (+)) [listing 1 of 2 here] |  | 137 nM | 5070 nM | 1140 nM |  |  |  |  |
| CN1CCC2(c3cccc(O)c3)CC(=O)CC1C2 (stereo in doubt; 13) [listing 1 of 2 here] | 0.03 |  |  |  |  |  |  |  |
| CCCCN1CCC2(c3cccc(O)c3)CC1Cc1[nH]c3ccccc3c12 (stereo not drawn) | 4.02 | 72.4 nM | > 1000 nM | 18 nM |  |  |  |  |
| Oc1cccc(C23CCN(CCc4ccccc4)C(Cc4[nH]c5ccccc5c42)C3)c1 (single isomer, unassigned; (+)) [listing 1 of 2 here] | < 0.09 |  |  |  |  |  |  |  |
| CCCCCCN1CCC2(c3cccc(O)c3)CC1Cc1[nH]c3ccccc3c12 (stereo not drawn) | 2.08 | 70.6 nM | > 1000 nM | 34 nM |  |  |  |  |
| CN1CCC2(c3cccc(O)c3)CCCC1C2 (stereo in doubt; (-)-1) [listing 1 of 2 here] | < 0.02 |  |  |  | 26% |  |  |  |
| Oc1cccc(C23CCN(CCc4ccccc4)C(Cc4[nH]c5ccccc5c42)C3)c1 (single isomer, unassigned; (+)) [listing 2 of 2 here] |  | 89.2 nM | > 1000 nM | > 1000 nM |  |  |  |  |
| CN1CCC2(c3cccc(O)c3)CC1Cc1[nH]c3ccc4ccccc4c3c12 (stereo not drawn) |  | > 1000 nM | > 1000 nM | > 10000 nM |  |  |  |  |
| CN1CCC2(c3cccc(O)c3)Cc3nc4ccccc4cc3C1C2 (stereo not drawn) |  |  | 197 nM |  |  |  |  |  |
| CN1CCC2(c3cccc(O)c3)CCCC1C2 (stereo in doubt; (-)-1) [listing 2 of 2 here] |  | 20.8 nM | 819 nM | > 1000 nM |  | 639 nM |  |  |
| CN1CCC2(c3cccc(O)c3)Cc3[nH]c4c(ccc5ccccc54)c3C1C2 (stereo not drawn) | 0.35 | 366 nM | > 1000 nM | 1050 nM |  |  |  |  |
| CCCCCCCN1CCC2(c3cccc(O)c3)CC1Cc1[nH]c3ccccc3c12 (stereo not drawn) | 1.43 | 66.6 nM | > 1000 nM | 46.7 nM |  |  |  |  |
| CN1CCC2(c3cccc(O)c3)CC1Cc1[nH]c3c(ccc4ccccc43)c12 (stereo not drawn) | 16.5 | 208 nM | > 1000 nM | 12.6 nM |  |  |  |  |
| C=CCN1CCC2(c3cccc(O)c3)CC1Cc1[nH]c3ccccc3c12 (stereo not drawn) | 2.58 | 361 nM | 2160 nM | 140 nM |  |  |  |  |
| Oc1cccc(C23CCN(CCc4ccccc4)C(Cc4[nH]c5ccccc5c42)C3)c1 (stereo not drawn) [listing 1 of 2 here] |  | 50.6 nM | > 1000 nM | 5.7 nM |  |  |  |  |
| CCCN1CCC2(c3cccc(O)c3)CC1Cc1[nH]c3ccccc3c12 (stereo not drawn) | 7.4 | 300 nM | > 1000 nM | 40.5 nM |  |  |  |  |
| Oc1cccc(C23CCN(Cc4ccccc4)C(Cc4[nH]c5ccccc5c42)C3)c1 (stereo not drawn) | 2.76 | 508 nM | 90 nM | 184 nM |  |  |  |  |

| Compound | Selectivity [1] | IC50 (Mu-type opioid receptor [2]) | IC50 [3] | IC50 [4] | inhibition [5] | IC50 (Mu-type opioid receptor [6]) | IC50 [7] | IC50 [8] |
| --- | --- | --- | --- | --- | --- | --- | --- | --- |
| CN1CCC2(c3cccc(O)c3)Cc3[nH]c4ccccc4c3C1C2 (stereo not drawn) | < 0.04 | 43.9 nM | 798 nM | > 1000 nM |  |  |  |  |
| Oc1cccc(C23CCN(CC4CC4)C(Cc4[nH]c5ccccc5c42)C3)c1 (stereo not drawn) | 2.14 | 180 nM | 934 nM | 84.1 nM |  |  |  |  |
| Oc1cccc(C23CCNC(Cc4[nH]c5ccccc5c42)C3)c1 (stereo not drawn) | 5.14 | 357 nM | > 10000 nM | 69.5 nM |  |  |  |  |
| CN1CCC2(c3cccc(O)c3)CCCC1C2 (single isomer, unassigned; (+)) [listing 1 of 2 here] | < 0.02 |  |  |  |  |  |  |  |
| CN1CCC2(c3cccc(O)c3)CC(=O)CC1C2 (single isomer, unassigned; (+)) [listing 2 of 2 here] | 0.12 |  |  |  |  |  |  |  |
| CN1CCC2(c3cccc(O)c3)CC1C[C@@H](NC(=O)c1ccccc1)C2 (stereo partly drawn) |  |  | 5560 nM | 487 nM |  |  |  |  |
| CN1CCC2(c3cccc(O)c3)CC(=O)CC1C2 (stereo in doubt; 13) [listing 2 of 2 here] |  | 21.2 nM | 2030 nM | 720 nM |  |  |  |  |
| CN1CCC2(c3cccc(O)c3)CCCC1C2 (single isomer, unassigned; (+)) [listing 2 of 2 here] |  | 21.4 nM | 910 nM | > 1000 nM |  | 169 nM | 557 nM |  |
| CN1CCC2(c3cccc(O)c3)CC1Cc1[nH]c3ccccc3c12 (single isomer, unassigned; (-)) [listing 1 of 2 here] |  | 14.2 nM |  | 5.6 nM |  | 2350 nM | 393 nM |  |
| CN1CCC2(c3cccc(O)c3)CC1Cc1[nH]c3ccccc3c12 (stereo not drawn) |  | 21.4 nM and 29.8 nM | > 1000 nM |  |  | 1940 nM and 2070 nM | 1390 nM and 347 nM |  |
| CCN1CCC2(c3cccc(O)c3)CC1Cc1[nH]c3ccccc3c12 (stereo not drawn) | 5.4 | 1260 nM | > 1000 nM | 233 nM |  |  |  |  |
| Oc1cccc(C23CCN(CCc4ccccc4)C(Cc4[nH]c5ccccc5c42)C3)c1 (single isomer, unassigned; (-)) [listing 1 of 2 here] | 4.03 |  |  |  |  |  |  |  |
| CN1CCC2(c3cccc(O)c3)CC1C[C@@H](NC(=O)Cc1ccccc1)C2 (stereo partly drawn) | 0.52 | 119 nM | 2220 nM | 227 nM |  |  |  |  |
| Oc1cccc(C23CCN(CCc4ccccc4)C(Cc4[nH]c5ccccc5c42)C3)c1 (single isomer, unassigned; (-)) [listing 2 of 2 here] |  | 25 nM | > 1000 nM | 6.2 nM |  |  |  |  |
| CN1CCC2(c3cccc(O)c3)CC(=O)CC1C2 (single isomer, unassigned; (-)) [listing 1 of 2 here] |  | 33.5 nM | 981 nM | 273 nM |  |  |  |  |
| CC(C)C[C@@H](NC(=O)[C@H](Cc1ccccc1)NC(=O)CNC(=O)[C@@H](C)NC(=O)[C@@H](N)Cc1ccc(O)cc1)C(=O)O [DADLE] |  |  |  |  |  | 28.8 nM |  | 1.71 nM |
| CN1CCC2(c3cccc(O)c3)CC(=O)CC1C2 (single isomer, unassigned; (-)) [listing 2 of 2 here] | 0.12 |  |  |  |  |  |  |  |
| CN1CCC2(c3cccc(O)c3)CC1Cc1[nH]c3ccccc3c12 (single isomer, unassigned; (-)) [listing 2 of 2 here] | 2.54 |  |  |  |  |  |  |  |
| Oc1cccc(C23CCN(CCc4ccccc4)C(Cc4[nH]c5ccccc5c42)C3)c1 (stereo not drawn) [listing 2 of 2 here] | 8.88 |  |  |  |  |  |  |  |
